Published values collected from several papers.
Each line is one published result; the experiments were not run side by side.
Target: Myosin light chain kinase, smooth muscle (MYLK, Homo sapiens, UniProt Q15746)

With `c1cnn2ncc(-c3ccnc(N4CCC45COC5)n3)c2c1` the remaining binding was 84% (binding; 1 µM).
With `COc1cnc(Nc2cccc(S(N)(=O)=O)c2)nc1N1CCN(c2ccccc2)CC1` the remaining binding was 70% (binding, competition with immobilised ligand; 1 µM).
For `CO[C@@H](C)c1c(Nc2ccc([C@H](N(C)C(=O)C3CCS(=O)(=O)CC3)C(F)(F)F)cc2)cnc2cc(Cl)nn12`, the remaining binding was 95% (cell-free assay, competition with immobilised ligand; 1 µM).
With `N[C@@H]1CCN(c2nccc(-c3cnn4ncccc34)n2)C1` the remaining binding was 100% (binding; 1 µM).
For `O=C(NCCCN1CCOCC1)c1ccc(Nc2ncc(Cl)c(-c3ccc(Cl)s3)n2)cc1`, the remaining binding was 89% (binding, competition with immobilised ligand; 1 µM).
`CN(C)c1nccc(-c2cnn3ncccc23)n1` has a remaining binding of 63% (binding; 1 µM).
The remaining binding of `C[C@@]1(Cc2ccc(C#N)cc2)C(=O)N(c2cc(Cl)cc(Cl)c2)c2ncc(C(=O)NC3(c4nc(C5CCC5)no4)CC3)n21` is reported as 100% (cell-free assay, competition with immobilised ligand; 1 µM).
`O=C(NCCCN1CCOCC1)c1ccc(Nc2nccc(-c3cc4ccccc4s3)n2)cc1` has a remaining binding of 94% (binding, competition with immobilised ligand; 1 µM).
With `CN(C)c1ncc(F)c(-c2cnn3ncccc23)n1` the remaining binding was 98% (binding; 1 µM).
For `C=CC(=O)N1CCC(C(=O)NCC(=O)N2CCN(c3nc(-c4cnc(N)nc4C(F)F)nc(N4CCOCC4)n3)CC2)CC1`, the remaining binding was 61% (binding, competition with immobilised ligand; 1 µM).
For `O=C(c1ccc(Nc2ncc(Cl)c(-c3cc4ccccc4s3)n2)cc1)N1CCC(N2CCCC2)CC1`, the remaining binding was 54% (binding, competition with immobilised ligand; 1 µM).
For `O=C(Nc1c[nH]nc1C(=O)NC1CCNCC1)c1cc(F)cc(F)c1`, the remaining binding was 100% (binding, competition with immobilised ligand; 1 µM).
The remaining binding of `C[C@@H](c1ccc(-n2cnc3c(N)ncnc32)cc1)N1CCc2nn(C)c(Cc3ccccc3)c2C1=O` is reported as 94% (binding, competition with immobilised ligand; 0.1 µM).
`FC(F)(F)c1ccc2c(c1)nc(-c1cccnc1)n2C1CC1` has a remaining binding of 100% (cell-free assay, competition with immobilised ligand; 1 µM).
`CC1CCCN1c1nccc(-c2cnn3ncccc23)n1` (stereo not drawn) has a remaining binding of 97% (binding; 1 µM).
The remaining binding of `CC(=O)c1c(NS(C)(=O)=O)c2cc(-c3ccc(Cl)cc3)c(-c3ccc(Cl)cc3Cl)nc2n(C)c1=O` is reported as 93% (cell-free assay, competition with immobilised ligand; 1 µM).
With `COc1ncc2cc3ccccc3nc2c1C#N` the remaining binding was 92% (binding, competition with immobilised ligand; 5 µM).
The remaining binding of `CCCCN(CCCC)C(=O)CN1C[C@H](c2cc(OC)c3c(c2)OCO3)[C@@H](C(=O)O)[C@@H]1CC(C)(C)CCC` is reported as 100% (cell-free assay, competition with immobilised ligand; 1 µM).
`Nc1ncc2c(n1)-c1c([nH]c3ccc(C#CC4CC4)cc13)CCCC2` gave a remaining binding of 92% (binding, competition with immobilised ligand; 1 µM).
`CN(C)c1nccc(-c2cnc3ncccn23)n1` has a remaining binding of 94% (binding; 1 µM).
The remaining binding of `O=C(O)[C@@H]1[C@@H](Cn2nnc3ccccc3c2=O)CC[C@H]1C(=O)c1ccc(OCCC2CCOCC2)cc1` is reported as 100% (cell-free assay, competition with immobilised ligand; 1 µM).
